Laboratory results published in PMC11978860 (Nature Communications, 2025).

Key:
Type in all cases: in vivo, Drosophila melanogaster
[1] = test system: Tip60-RNAi knockdown Drosophila larvae; conditions: oral in food; for Performance in rescuing locomotor defects (in words): compared to CTB
[2] = test system: AD-associated APP Drosophila third-instar larvae; assay: Larval locomotor assay in AD-associated APP model
In short: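 elavC155-Gal4/UAS-APP larvae (w1118 background), with parental crosses set on food containing the test compound in DMSO (final DMSO ≤0.01%) or DMSO alone, so larvae feed from hatching. Wandering third instars of either sex are rinsed in distilled water, placed on 2.5% agar over a 0.5 cm grid, and acclimated 1 min. Read-outs are speed (mm/s, video tracking) and head line crossings in 30 s. Analysis is one-way ANOVA with Dunnett's test.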

[3] = test system: Tip60-RNAi-2 Drosophila larvae; assay: Larval locomotor assay in second Tip60-RNAi line; conditions: 100 uM, line crossing in 30 seconds
In short: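 elavC155-Gal4 × UAS-Tip60 RNAi-2 progeny (w1118 background) are reared from hatching on food containing the test compound in DMSO (final DMSO ≤0.01%) or vehicle. Wandering third-instar larvae are rinsed and placed on a 2.5% agar plate over a 0.5 cm × 0.5 cm grid. After 1 min acclimation, head line crossings are counted over 30 s. Analysis is one-way ANOVA with Dunnett's comparisons.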

Row | SMILES | Performance in rescuing locomotor defects (in words) [1] | further results
1 | Cn1cc(C(=O)COc2ccccc2C(=O)Nc2ccc(Cl)c(C(F)(F)F)c2)cn1 [C1, N-[4-chloro-3-(trifluoromethyl)phenyl]-2-[2-(1-methyl-1H-pyrazol-4-yl)-2-oxoethoxy]benzamide] | low-performing | 
2 | COC(=O)CCC(=O)COc1ccccc1C(=O)Nc1ccc(Cl)c(C(F)(F)F)c1 [C2, Methyl 5-(2-{[4-chloro-3-(trifluoromethyl)phenyl]carbamoyl}phenoxy)-4-oxopentanoate] | highest performers | Sustained effects to complete the assay and reach the wall (in words) [2]: sustained effects; Concentration significantly rescuing larval locomotor ability ([2]; oral in food): ≥ 50 µM; Rescue of locomotor deficits (in words) [3]: rescued locomotor deficits
3 | O=C(Nc1ccc(Cl)c(C(F)(F)F)c1)c1ccccc1OCC(=O)N1CCNC1=O [C4, N-[4-Chloro-3-(trifluoromethyl)phenyl]-2-[2-oxo-2-(2-oxo-1-imidazolidinyl)ethoxy]benzamide] | no effect | 
4 | CCOCCC(O)COc1ccccc1C(=O)Nc1ccc(Cl)c(C(F)(F)F)c1 (stereo not shown) [C5, N-[4-Chloro-3-(trifluoromethyl)phenyl]-2-(4-ethoxy-2-hydroxybutoxy)benzamide] | highest performers | 
5 | CC(C)CNC(=O)COc1ccccc1C(=O)Nc1ccc(Cl)c(C(F)(F)F)c1 [C6, N-[4-Chloro-3-(trifluoromethyl)phenyl]-2-[2-(isobutylamino)-2-oxoethoxy]benzamide] | low-performing | 
6 | O=C(Nc1ccc(Cl)c(C(F)(F)F)c1)c1ccccc1OCC(=O)C1CCOCC1 [C7, N-[4-Chloro-3-(trifluoromethyl)phenyl]-2-[2-oxo-2-(tetrahydro-2H-pyran-4-yl)ethoxy]benzamide] | low-performing | 
7 | CNC(=O)NC(=O)COc1ccccc1C(=O)Nc1ccc(Cl)c(C(F)(F)F)c1 [C8, N-[4-Chloro-3-(trifluoromethyl)phenyl]-2-{2-[(methylcarbamoyl)amino]-2-oxoethoxy}benzamide] | highest performers | 
8 | COC(=O)CNC(=O)COc1ccccc1C(=O)Nc1ccc(Cl)c(C(F)(F)F)c1 [C9, Methyl N-[(2-{[4-chloro-3-(trifluoromethyl)phenyl]carbamoyl}phenoxy)acetyl]glycinate] | low-performing | 
9 | O=C(COc1ccccc1C(=O)Nc1ccc(Cl)c(C(F)(F)F)c1)NCC1CC1 [C10, N-[4-Chloro-3-(trifluoromethyl)phenyl]-2-{2-[(cyclopropylmethyl)amino]-2-oxoethoxy}benzamide] | low-performing | 
10 | CCOc1ccccc1C(=O)Nc1ccc(Cl)c(C(F)(F)F)c1 [CTB, N-[4-chloro-3-(trifluoromethyl)phenyl]-2-ethoxybenzamide, reference compound] |  | Rescue of locomotor ability (in words) ([1]; 10 to 100 μM): significant rescue
